Reference: ChEMBL document CHEMBL1157192, “No carrier added synthesis of O-(2'-[18F]fluoroethyl)-L-tyrosine via a novel type of chiral enantiomerically pure precursor, NiII complex of a (S)-tyrosine Schiff base” (Bioorg Med Chem, 2008)

Experiments:
Details in all cases: in vivo
Blood [1] = assay: Biodistribution in blood of Wistar rat bearing turpentine-induced aseptic abscess at 150-180 uCi after 40 mins; assay type: ADME, organism-based
Outline: (§1)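 Male Wistar rats (150–200 g) received 150–180 μCi ([…]) [18F]FET in 0.3 mL isotonic solution via the jugular vein. They were killed at 40 min. Organs were dissected, blotted of blood, weighed and gamma-counted, and values are given as %ID/g, with five rats per time point. Glioma35 homografts grew for 14 days after subcutaneous or intramuscular injection into the right hind limb. Abscesses were raised by turpentine oil (10 μL) into the right hind-limb muscle 24 h before the experiment.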

[2] = Biodistribution in urinary bladder of Wistar rat bearing glioma35 rat tumor at 150-180 uCi after 40 mins; assay type: ADME, organism-based; outline: as §1
Muscle tissue [3] = assay: Biodistribution in muscle of Wistar rat bearing turpentine-induced aseptic abscess at 150-180 uCi after 40 mins; assay type: ADME, organism-based; outline: as §1
[4] = Biodistribution in abscess of Wistar rat bearing turpentine-induced aseptic abscess at 150-180 uCi after 40 mins; assay type: ADME, organism-based; outline: as §1
[5] = Biodistribution in tumor of Wistar rat bearing glioma35 rat tumor at 150-180 uCi after 40 mins; assay type: ADME, organism-based, Neoplasm; outline: as §1
Muscle tissue [6] = assay: Biodistribution in muscle of Wistar rat bearing glioma35 rat tumor at 150-180 uCi after 40 mins; assay type: ADME, organism-based; outline: as §1
Blood [7] = assay: Biodistribution in blood of Wistar rat bearing glioma35 rat tumor at 150-180 uCi after 40 mins; assay type: ADME, organism-based; outline: as §1
Kidney [8] = assay: Biodistribution in kidney of Wistar rat bearing turpentine-induced aseptic abscess at 150-180 uCi after 40 mins; assay type: ADME, organism-based; outline: as §1
Heart [9] = assay: Biodistribution in heart of Wistar rat bearing turpentine-induced aseptic abscess at 150-180 uCi after 40 mins; assay type: ADME, organism-based; outline: as §1
Brain [10] = assay: Biodistribution in brain of Wistar rat bearing turpentine-induced aseptic abscess at 150-180 uCi after 40 mins; assay type: ADME, organism-based; outline: as §1
Brain [11] = assay: Biodistribution in brain of Wistar rat bearing glioma35 rat tumor at 150-180 uCi after 40 mins; assay type: ADME, organism-based; outline: as §1
Heart [12] = assay: Biodistribution in heart of Wistar rat bearing glioma35 rat tumor at 150-180 uCi after 40 mins; assay type: ADME, organism-based; outline: as §1
[13] = Biodistribution in urinary bladder of Wistar rat bearing turpentine-induced aseptic abscess at 150-180 uCi after 40 mins; assay type: ADME, organism-based; outline: as §1
Liver [14] = assay: Biodistribution in liver of Wistar rat bearing turpentine-induced aseptic abscess at 150-180 uCi after 40 mins; assay type: ADME, organism-based; outline: as §1
Liver [15] = assay: Biodistribution in liver of Wistar rat bearing glioma35 rat tumor at 150-180 uCi after 40 mins; assay type: ADME, organism-based; outline: as §1
Kidney [16] = assay: Biodistribution in kidney of Wistar rat bearing glioma35 rat tumor at 150-180 uCi after 40 mins; assay type: ADME, organism-based; outline: as §1

Drug uptake (Blood [1]): 1.45 % ID/g | Drug uptake [2]: 2.51 % ID/g | Drug uptake (Muscle tissue [3]): 1.32 % ID/g | Drug uptake [4]: 1.75 % ID/g | Drug uptake [5]: 2.53 % ID/g | Drug uptake (Muscle tissue [6]): 0.84 % ID/g | Drug uptake (Blood [7]): 1.24 % ID/g | Drug uptake (Kidney [8]): 1.58 % ID/g | Drug uptake (Heart [9]): 1.47 % ID/g | Drug uptake (Brain [10]): 1 % ID/g | Drug uptake (Brain [11]): 0.54 % ID/g | Drug uptake (Heart [12]): 0.98 % ID/g | Drug uptake [13]: 3.94 % ID/g | Drug uptake (Liver [14]): 1.24 % ID/g | Drug uptake (Liver [15]): 1.03 % ID/g | Drug uptake (Kidney [16]): 0.86 % ID/g
Structure (SMILES): N[C@@H](Cc1ccc(OCC[18F])cc1)C(=O)O [FLORETYROSINE F18]
